What was measured:
[1] = target: T1, Substance-P receptor (Homo sapiens, UniProt P25103); test: Displacement of [3H]SP from human recombinant NK1 receptor expressed in CHO cells after 40 mins by scintillation counting analysis; format: cell-based
In short: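 Membranes from hNK1-CHO cells (8 µg protein) with [3H]-SP 0.5 nM in HEPES pH 7.4, 3 mM MnCl2, 0.02% BSA. Compound 1 pM–1 µM final, 40 min at room temperature. Nonspecific binding with 1 µM SP. Filtration through PEI-soaked GF/B filters, scintillation counting. IC50 fitted with slope fixed at unity, converted to Ki by Cheng-Prusoff; duplicates.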

[2] = target: T1, Substance-P receptor; test: Antagonist activity at NK1 receptor (unknown origin)
[3] = Plasma clearance in rat at 0.5 mg/kg, iv and 1 mg/kg, po; format: ADME, organism-based
In short: (§1)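 Rat and dog pharmacokinetics derived from plasma concentrations after 0.5 mg/kg i.v. and 1 mg/kg oral dosing.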

[4] = Oral bioavailability in dog at 1 mg/kg; format: ADME, organism-based, Canis lupus familiaris; settings: in vivo; in short: as §1
[5] = Volume of distribution at steady state in rat at 0.5 mg/kg, iv and 1 mg/kg, po; format: ADME, organism-based; settings: in vivo, read-out: Vdss; in short: as §1
[6] = test system: Meriones unguiculatus; test: Ex vivo NK1 receptor occupancy in Mongolian gerbil striatum assessed as inhibition of [3H]-GR205171 binding at 0.3 mg/kg, po by autoradiography; format: functional
In short: (§2)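 Gerbils dosed orally (0.1–1 mg/kg) 1 h before, killed after social interaction testing. Unwashed 12 µm coronal sections incubated 10 min with 0.3 nM [3H]-GR205171; nonspecific binding with 100 nM GR205171. Imaging-plate exposure 10 days. Occupancy = 100% minus specific binding ratio treated/vehicle in striatum; 3 animals per group.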

[7] = test system: Callithrix jacchus; test: Anxiolytic activity in marmoset human threat test model assessed as reduction in number of postures at 10 mg/kg, po preincubated for 1 hr followed by compound wash out for 3 days relative to vehicle-treated control; format: functional; set-up: scale not given: the % may be the effect or the level left
In short: (§3)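 Marmosets, both sexes, >2 years, 300–500 g, preselected for ≥10 postures in 2 min. Oral dosing 0.3–10 mg/kg (1 ml/kg) in 0.5% methocel with 1% DMSO, 1 h before a human-observer threat test. Blind random crossover, ≥3 day washout, 4–7 animals. Postures counted; paired t-test against matched vehicle.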

[8] = test system: Meriones unguiculatus; test: Inhibition of GR73632-induced tapping behavior in po dosed Mongolian gerbil foot tapping model administered 8 hrs prior to GR73632 challenge; format: functional; settings: read-out: ID50 (the source's name)
In short: (§4)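 Male gerbils (50–70 g) dosed orally (10 ml/kg) in 0.5% methocel with 5% DMSO, 1, 4, 8 or 24 h before icv GR73632 (3 pmol/5 µl) given under brief isoflurane. Hind foot tapping timed for 3 min; ≥7 animals per treatment.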

[9] = Volume of distribution at steady state in dog at 0.5 mg/kg, iv and 1 mg/kg, po; format: ADME, organism-based, Canis lupus familiaris; settings: in vivo, read-out: Vdss; in short: as §1
[10] = test system: Meriones unguiculatus; test: Toxicity in Mongolian gerbil assessed as locomotor activity at 0.1 to 1 mg/kg, po after 1 hr; format: organism-based; set-up: dose 0.1-1 mg/kg, route oral; settings: in vivo
[11] = test system: Callithrix jacchus; test: Anxiolytic activity in marmoset human threat test model assessed as reduction in number of postures at 3 mg/kg, po preincubated for 1 hr followed by compound wash out for 3 days relative to vehicle-treated control; format: functional; set-up: scale not given: the % may be the effect or the level left; in short: as §3
[12] = test system: Meriones unguiculatus; test: Antidepressant activity in Mongolian gerbil assessed as increase in social interaction time at 0.1 mg/kg, po after 1 hr (reference value: 21.2 +/- 2.9 secs); format: functional
[13] = Inhibition of sodium channel site2 (unknown origin); set-up: species or system Homo sapiens
[14] = target: Platelet-activating factor receptor (Homo sapiens, UniProt P25105); test: Inhibition of platelet activating factor receptor (unknown origin)
[15] = test system: Meriones unguiculatus; test: Antidepressant activity in po dosed Mongolian gerbil assessed as increase in social interaction time after 1 hr; format: functional, organism-based
[16] = test system: Callithrix jacchus; test: Anxiolytic activity in marmoset human threat test model assessed as reduction in number of postures at 1 mg/kg, po preincubated for 1 hr followed by compound wash out for 3 days relative to vehicle-treated control; format: functional; set-up: scale not given: the % may be the effect or the level left; in short: as §3
[17] = test system: Callithrix jacchus; test: Anxiolytic activity in po dosed marmoset human threat test model assessed as reduction in number of postures preincubated for 1 hr followed by compound wash out for 3 days; format: functional, organism-based; in short: as §3
[18] = Displacement of [3H]GR205171 from marmoset cerebral striatum NK1 receptor after 60 mins by scintillation counting analysis; set-up: species or system Callithrix jacchus
In short: (§5)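 Brain membranes used: gerbil cortex/striatum (0.055 mg protein) or marmoset striatum (0.080 mg). Radioligand [3H]-GR205171 0.2 nM, compound 1 pM–1 µM final, in HEPES pH 7.4, MnCl2, BSA plus protease inhibitors. Incubation 60 min at room temperature; nonspecific binding with 1 µM GR205171. Filtration on GF/C, scintillation counting; LIGAND fit, duplicates.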

[19] = test system: Meriones unguiculatus; test: Inhibition of GR73632-induced tapping behavior in po dosed Mongolian gerbil foot tapping model administered 1 hr prior to GR73632 challenge; format: functional; settings: read-out: ID50 (the source's name); in short: as §4
[20] = test system: Meriones unguiculatus; test: Inhibition of GR73632-induced tapping behavior in po dosed Mongolian gerbil foot tapping model administered 4 hrs prior to GR73632 challenge; format: functional; settings: read-out: ID50 (the source's name); in short: as §4
[21] = target: Sigma non-opioid intracellular receptor 1 (Homo sapiens, UniProt Q99720); test: Inhibition of sigma1 receptor (unknown origin)
[22] = test system: Meriones unguiculatus; test: Inhibition of GR73632-induced tapping behavior in po dosed Mongolian gerbil foot tapping model administered 24 hrs prior to GR73632 challenge; format: functional; settings: read-out: ID50 (the source's name); in short: as §4
[23] = Half life in rat at 0.5 mg/kg, iv and 1 mg/kg, po; format: ADME, organism-based; settings: in vivo; in short: as §1
[24] = test system: Meriones unguiculatus; test: Antidepressant activity in Mongolian gerbil assessed as increase in social interaction time at 1 mg/kg, po after 1 hr (reference value: 21.2 +/- 2.9 secs); format: functional
[25] = Plasma clearance in dog at 0.5 mg/kg, iv and 1 mg/kg, po; format: ADME, organism-based, Canis lupus familiaris; in short: as §1
[26] = test system: Meriones unguiculatus; test: Ex vivo NK1 receptor occupancy in Mongolian gerbil striatum assessed as inhibition of [3H]-GR205171 binding at 0.1 mg/kg, po by autoradiography; format: functional; in short: as §2
[27] = test system: Meriones unguiculatus; test: Antidepressant activity in Mongolian gerbil assessed as increase in social interaction time at 0.3 mg/kg, po after 1 hr (reference value: 21.2 +/- 2.9 secs); format: functional
[28] = target: Substance-P receptor (Meriones unguiculatus, UniProt Q5DUB1); test: Displacement of [3H]GR205171 from Mongolian gerbil brain NK1 receptor after 60 mins by scintillation counting analysis; in short: as §5
[29] = test system: Meriones unguiculatus; test: Ex vivo NK1 receptor occupancy in Mongolian gerbil striatum assessed as inhibition of [3H]-GR205171 binding at 1 mg/kg, po by autoradiography; format: functional; in short: as §2
[30] = test system: Meriones unguiculatus; test: Inhibition of GR73632-induced tapping behavior in po dosed Mongolian gerbil foot tapping model administered 1 to 24 hrs prior to GR73632 challenge; format: functional, organism-based; in short: as §4
[31] = Ratio of drug uptake in brain to plasma in rat at 1 mg/kg, iv after 5 mins; format: ADME, organism-based; set-up: dose 1 mg/kg, route intravenous; settings: read-out: BPR
In short: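 Rat brain and plasma levels measured 5 min after 1 mg/kg i.v. dose; brain/plasma ratio calculated.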

[32] = target: T1, Substance-P receptor; settings: CHO
[33] = Inhibition of sigma2 receptor (unknown origin); set-up: species or system Homo sapiens
[34] = test system: Meriones unguiculatus; test: Inhibition of GR73632-induced tapping behavior in sc dosed Mongolian gerbil foot tapping model administered 1 hr prior to GR73632 challenge; format: functional; settings: read-out: ID50
[35] = Ratio of drug uptake in brain to plasma in Mongolian gerbil at 1 mg/kg, po; format: ADME, organism-based, Meriones unguiculatus; set-up: dose 1 mg/kg, route oral
In short: (§6)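 Gerbils given 1 mg/kg orally; total brain concentration and brain/plasma ratio determined.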

[36] = Half life in dog at 0.5 mg/kg, iv and 1 mg/kg, po; format: ADME, organism-based, Canis lupus familiaris; settings: in vivo; in short: as §1
[37] = Drug uptake in Mongolian gerbil brain at 1 mg/kg, po; format: ADME, organism-based, Meriones unguiculatus; set-up: dose 1 mg/kg, route oral; settings: in vivo; in short: as §6
[38] = Oral bioavailability in rat at 1 mg/kg; format: ADME, organism-based; settings: in vivo; in short: as §1
[39] = test system: Callithrix jacchus; test: Anxiolytic activity in marmoset human threat test model assessed as reduction in number of postures at 0.3 mg/kg, po preincubated for 1 hr followed by compound wash out for 3 days relative to vehicle-treated control; format: functional; set-up: scale not given: the % may be the effect or the level left; in short: as §3

T1 sequence (P25103 whole entry): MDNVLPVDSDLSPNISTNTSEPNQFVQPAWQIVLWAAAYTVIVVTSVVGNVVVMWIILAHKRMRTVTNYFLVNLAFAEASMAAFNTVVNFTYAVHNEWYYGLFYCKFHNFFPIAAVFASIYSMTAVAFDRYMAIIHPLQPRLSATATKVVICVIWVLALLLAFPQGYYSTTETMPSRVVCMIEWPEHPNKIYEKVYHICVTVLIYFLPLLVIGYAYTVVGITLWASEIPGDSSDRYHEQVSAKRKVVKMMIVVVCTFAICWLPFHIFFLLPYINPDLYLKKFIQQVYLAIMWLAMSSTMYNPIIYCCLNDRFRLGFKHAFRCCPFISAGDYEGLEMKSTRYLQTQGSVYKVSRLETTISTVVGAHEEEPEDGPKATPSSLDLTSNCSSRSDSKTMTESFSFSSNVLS
Sigma non-opioid intracellular receptor 1, sequence (Q99720 whole entry): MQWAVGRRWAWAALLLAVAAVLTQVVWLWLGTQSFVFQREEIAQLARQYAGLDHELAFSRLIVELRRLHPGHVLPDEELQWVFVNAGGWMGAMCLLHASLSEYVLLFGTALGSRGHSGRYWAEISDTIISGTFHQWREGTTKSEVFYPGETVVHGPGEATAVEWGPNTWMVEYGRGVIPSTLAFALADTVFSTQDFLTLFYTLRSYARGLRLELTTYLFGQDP
Substance-P receptor (Meriones unguiculatus, UniProt Q5DUB1), sequence (Q5DUB1 whole entry): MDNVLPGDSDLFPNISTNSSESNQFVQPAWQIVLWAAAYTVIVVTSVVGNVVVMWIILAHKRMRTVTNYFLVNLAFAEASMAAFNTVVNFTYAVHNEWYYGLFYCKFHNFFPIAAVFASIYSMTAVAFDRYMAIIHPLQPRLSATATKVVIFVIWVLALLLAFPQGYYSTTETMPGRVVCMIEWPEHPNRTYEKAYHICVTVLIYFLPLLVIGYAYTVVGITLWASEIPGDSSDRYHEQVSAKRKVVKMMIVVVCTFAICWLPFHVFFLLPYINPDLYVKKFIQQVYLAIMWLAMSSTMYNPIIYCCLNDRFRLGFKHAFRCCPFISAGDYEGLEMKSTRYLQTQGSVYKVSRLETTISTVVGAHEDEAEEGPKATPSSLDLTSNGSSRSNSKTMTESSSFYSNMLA
Platelet-activating factor receptor, sequence (P25105 whole entry): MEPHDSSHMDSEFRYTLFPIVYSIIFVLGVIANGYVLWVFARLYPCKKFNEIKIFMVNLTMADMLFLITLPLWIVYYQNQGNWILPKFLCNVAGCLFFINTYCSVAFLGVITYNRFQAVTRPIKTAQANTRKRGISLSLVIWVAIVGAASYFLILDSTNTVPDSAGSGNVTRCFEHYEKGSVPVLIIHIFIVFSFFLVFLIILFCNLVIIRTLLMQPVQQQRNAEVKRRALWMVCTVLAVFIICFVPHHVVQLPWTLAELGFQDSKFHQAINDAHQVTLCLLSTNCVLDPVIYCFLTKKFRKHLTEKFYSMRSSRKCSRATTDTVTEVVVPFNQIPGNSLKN

Cc1cc(F)ccc1[C@H]1C[C@@H](N2CCN3C(=O)CC[C@@H]3C2)CCN1C(=O)N(C)[C@H](C)c1cc(C(F)(F)F)cc(C(F)(F)F)c1
Ki [1]: 0.2 nM

Cc1cc(F)ccc1[C@H]1C[C@H](N2CCN3C(=O)CC[C@@H]3C2)CCN1C(=O)N(C)[C@H](C)c1cc(C(F)(F)F)cc(C(F)(F)F)c1
Ki [1]: 0.138 nM

COc1ccccc1CN1CN2CCCC1C2c1ccccc1 (configuration not stated)
IC50 [2]: 0.61 nM

CC(=O)N1CCN([C@H]2CCN(C(=O)N(C)[C@H](C)c3cc(C(F)(F)F)cc(C(F)(F)F)c3)[C@@H](c3ccc(F)cc3C)C2)CC1 [CASOPITANT]
clearance [3]: 37 mL/min/kg
bioavailability [4]: 34%
Vd [5]: 3.2 L/kg

COc1ccc(-n2cnnn2)cc1CN[C@H]1CCCN[C@H]1c1ccccc1
IC50 [2]: 0.04 nM

Cc1cc(F)ccc1[C@H]1C[C@@H](N2CCN3C(=O)CC[C@H]3C2)CCN1C(=O)N(C)[C@H](C)c1cc(C(F)(F)F)cc(C(F)(F)F)c1 [ORVEPITANT]
Occ [6]: 74.6%
Activity [7]: 46.4%
ED50 [8]: 0.09 mg/kg
Vd [9]: 2 L/kg
Activity [10]: Non-toxic
Activity [11]: 36.6%
Time [12]: 22.1 s
Ki [13]: 4540 nM
Ki [14]: 2270 nM
Activity [15]: Dose-dependent effect
Ki [1]: 0.0631 nM
Activity [16]: 34.9%
Activity [17]: Dose-dependent effect
clearance [3]: 29 mL/min/kg
pKi [18]: 10.4
ED50 [19]: 0.11 mg/kg
ED50 [20]: 0.09 mg/kg
Ki [21]: 940 nM
ED50 [22]: 3.36 mg/kg
half-life [23]: 2.3 h
Time [24]: 33.1 s
clearance [25]: 6 mL/min/kg
Occ [26]: 47.8%
Time [27]: 27.3 s
Ki [28]: 0.0316 nM
Occ [29]: 95.2%
Activity [30]: Dose-dependent effect
Kp at 5 min [31]: 1.2
pKb [32]: 10.3
Ki [33]: 3260 nM
ED50 [34]: 0.07 mg/kg
Kp [35]: 1.2
half-life [36]: 6.1 h
Drug uptake [37]: 91 ng/g
bioavailability [38]: 17%
bioavailability [4]: 55%
Vd [5]: 3.7 L/kg
Activity [39]: 11.8%

Cc1ccccc1-c1cc(N2CCN(C)CC2)ncc1N(C)C(=O)C(C)(C)c1cc(C(F)(F)F)cc(C(F)(F)F)c1 [NETUPITANT]
IC50 [2]: 0.95 nM

Cc1cc(F)ccc1[C@H]1C[C@H](N2CCN3C(=O)CC[C@H]3C2)CCN1C(=O)N(C)[C@H](C)c1cc(C(F)(F)F)cc(C(F)(F)F)c1
Vd [9]: 2 L/kg
Ki [1]: 0.0646 nM
clearance [3]: 25 mL/min/kg
half-life [23]: 2.8 h
clearance [25]: 11 mL/min/kg
Kp at 5 min [31]: 0.9
pKb [32]: 10.5
half-life [36]: 5.1 h
bioavailability [38]: 19%
bioavailability [4]: 28%
Vd [5]: 3.4 L/kg

Reference: ChEMBL document CHEMBL2440072, “Identification, biological characterization and pharmacophoric analysis of a new potent and selective NK1 receptor antagonist clinical candidate” (Bioorg Med Chem, 2013)
